In ChEMBL document CHEMBL1122873, “Acetoxy-substituted 1,1,2-triphenylbut-1-enes with antiestrogenic and mammary tumor inhibiting properties” (1985):

Assays:
Mus musculus [1] = assay: In vivo inhibition of hormone-dependent MXT mammary tumor in BDF1 mouse at 11.3 mg/kg dose; assay type: functional
Method in brief: (§1)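 Transplantable hormone-dependent MXT tumor pieces (1 per animal) were implanted in BDF1 mice, then randomized into groups of 10. Dosing was sc three times weekly (Mon/Wed/Fri) in olive oil (0.1 mL/mouse) from day 1 after transplantation for 6 weeks, at equimolar doses. Read-out is tumor weight T/C % versus solvent control (mean of 10); significance α ≤ 0.05.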

[2] = biological target: T1, Estrogen receptor (Mus musculus) (UniProt O08537+P19785); assay: Antiestrogenic activity in immature mouse Uterine weight test at 25 ug dose; assay type: functional
Method in brief: (§2)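 Antiestrogenic read-out is inhibition of estrone-stimulated uterine growth, given as % inhibition. Immature female NMRI mice (10–12 g, 20 days old, 10 per group) received the compound sc daily for 3 days in 0.1 mL olive oil. Uteri were taken 24 h after the last dose, Bouin-fixed, dried and weighed.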

Mus musculus [3] = assay: In vivo inhibition of hormone-dependent MXT mammary tumor in BDF1 mouse at 8.0 mg/kg dose; assay type: functional; method in brief: as §1
[4] = biological target: T1, Estrogen receptor (Mus musculus); assay: In vivo uterotrophic effect in hormone-dependent MXT mammary tumor bearing BDF1 mice at 8.0 mg/kg dose; assay type: functional, organism-based; design: dose 8 mg/kg
Method in brief: (§3)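 Uterotrophic effect was measured in the same MXT tumor-bearing BDF1 mice (groups of 10). They were dosed sc three times weekly in olive oil (0.1 mL/mouse) for 6 weeks from day 1 after transplantation. Read-out is T/C % of uterotrophic effect versus solvent control after 6 weeks (mean of 10); significance α ≤ 0.05.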

[5] = biological target: T1, Estrogen receptor (Mus musculus); assay: Estrogenic activity in immature mouse using Uterine weight test at 5 ug dose; assay type: functional
Method in brief: (§4)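 Immature female NMRI mice (10–12 g, 20 days old at start, 10 per group) got the compound sc daily for 3 consecutive days in 0.1 mL olive oil. Uteri were removed 24 h after the last injection, fixed in Bouin's solution, dried and weighed. Uterine growth stimulation is the estrogenic read-out.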

[6] = biological target: T2, Estrogen receptor (Bos taurus) (UniProt Q9XSB5+P49884); assay: Tested in vitro for its binding affinity against Estrogen receptor; assay type: protein assay
Method in brief: (§5)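 Calf uterine cytosol was incubated with 1×10⁻⁹ M [³H]estradiol and five or six competitor concentrations for 16 h at 4 °C. Dextran-coated charcoal removed unbound ligand (90 min, 4 °C), and supernatant radioactivity was counted. The 50% displacement concentration was read from a semilog plot. RBA = [E2]/[I] × 100.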

[7] = biological target: T1, Estrogen receptor (Mus musculus); assay: Antiestrogenic activity in immature mouse Uterine weight test at 5 ug dose; assay type: functional; method in brief: as §2
[8] = biological target: T1, Estrogen receptor (Mus musculus); assay: Antiestrogenic activity in immature mouse Uterine weight test at 25 ug dose
Mus musculus [9] = assay: In vivo inhibition of hormone-dependent MXT mammary tumor in BDF1 mouse at 5.4 mg/kg dose; assay type: functional; method in brief: as §1
[10] = biological target: T1, Estrogen receptor (Mus musculus); assay: Estrogenic activity in immature mouse using Uterine weight test at 1 ug dose; assay type: functional; method in brief: as §4
[11] = biological target: T1, Estrogen receptor (Mus musculus); assay: Estrogenic activity in immature mouse using Uterine weight test at 25 ug dose; assay type: functional; method in brief: as §4
[12] = biological target: T1, Estrogen receptor (Mus musculus); assay: Estrogenic activity in immature mouse using Uterine weight test at 10 ug dose; assay type: functional; method in brief: as §4
[13] = biological target: T1, Estrogen receptor (Mus musculus); assay: Antiestrogenic activity in immature mouse Uterine weight test at 1 ug dose; assay type: functional; method in brief: as §2
[14] = biological target: T1, Estrogen receptor (Mus musculus); assay: Estrogenic activity in immature mouse using Uterine weight test at 0.5 ug dose; assay type: functional; method in brief: as §4
[15] = biological target: T2, Estrogen receptor (Bos taurus); assay: Relative displacement of [3H]estradiol from calf uterine estrogen receptor; assay type: protein assay; method in brief: as §5
[16] = biological target: T1, Estrogen receptor (Mus musculus); assay: Estrogenic activity in immature mouse using Uterine weight test at 50 ug dose; assay type: functional; method in brief: as §4
[17] = biological target: T1, Estrogen receptor (Mus musculus); assay: Antiestrogenic activity in immature mouse Uterine weight test at 100 ug dose; assay type: functional; method in brief: as §2
[18] = biological target: T1, Estrogen receptor (Mus musculus); assay: Estrogenic activity in immature mouse using Uterine weight test at 250 ug dose; assay type: functional; method in brief: as §4
[19] = biological target: T1, Estrogen receptor (Mus musculus); assay: In vivo uterotrophic effect in hormone-dependent MXT mammary tumor bearing BDF1 mice at 12 mg/kg dose; assay type: functional, organism-based; design: dose 12 mg/kg; method in brief: as §3
Mus musculus [20] = assay: In vivo inhibition of hormone-dependent MXT mammary tumor in BDF1 mouse at 12 mg/kg dose; assay type: functional; method in brief: as §1

T1 sequence (O08537 whole entry, looked up): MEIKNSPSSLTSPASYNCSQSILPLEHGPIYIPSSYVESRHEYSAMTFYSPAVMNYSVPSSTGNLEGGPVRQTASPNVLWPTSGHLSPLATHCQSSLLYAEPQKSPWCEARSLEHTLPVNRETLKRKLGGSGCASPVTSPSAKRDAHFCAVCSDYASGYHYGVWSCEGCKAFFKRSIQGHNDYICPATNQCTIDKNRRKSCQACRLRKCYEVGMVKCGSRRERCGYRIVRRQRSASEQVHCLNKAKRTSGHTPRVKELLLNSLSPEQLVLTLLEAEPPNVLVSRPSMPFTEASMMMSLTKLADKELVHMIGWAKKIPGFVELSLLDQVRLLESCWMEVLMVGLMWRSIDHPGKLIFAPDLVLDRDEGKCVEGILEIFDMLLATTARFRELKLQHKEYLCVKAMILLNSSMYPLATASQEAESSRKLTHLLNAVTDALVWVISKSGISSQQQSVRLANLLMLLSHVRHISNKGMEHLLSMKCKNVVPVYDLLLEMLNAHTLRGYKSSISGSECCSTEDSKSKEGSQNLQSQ
T1 sequence (P19785 whole entry, looked up): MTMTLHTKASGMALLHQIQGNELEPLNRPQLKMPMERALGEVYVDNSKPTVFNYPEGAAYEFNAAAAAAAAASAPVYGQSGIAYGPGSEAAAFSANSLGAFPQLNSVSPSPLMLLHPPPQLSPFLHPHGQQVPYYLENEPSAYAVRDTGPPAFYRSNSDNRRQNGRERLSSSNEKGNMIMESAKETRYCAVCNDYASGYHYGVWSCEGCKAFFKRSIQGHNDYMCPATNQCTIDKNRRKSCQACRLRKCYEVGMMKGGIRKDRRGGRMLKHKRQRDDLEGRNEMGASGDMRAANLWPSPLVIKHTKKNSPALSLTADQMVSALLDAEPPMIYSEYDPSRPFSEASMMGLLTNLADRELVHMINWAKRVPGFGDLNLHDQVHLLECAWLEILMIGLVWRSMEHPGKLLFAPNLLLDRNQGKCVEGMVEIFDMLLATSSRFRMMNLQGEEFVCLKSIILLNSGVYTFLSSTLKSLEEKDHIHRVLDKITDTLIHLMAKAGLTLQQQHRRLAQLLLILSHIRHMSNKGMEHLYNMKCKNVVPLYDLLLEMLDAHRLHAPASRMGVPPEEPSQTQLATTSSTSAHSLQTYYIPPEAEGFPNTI

Row | inhibition [2] | T/C [4] | Estrogenic effect [5] | inhibition [7] | Estrogenic effect [10] | RBA [15] | Estrogenic effect [16] | inhibition [17] | Compound | T/C (Mus musculus [3]) | further results
1 | 32% | 116% | 35 | 41% | 23 | 8.7% | 73 | 3% | CC/C(=C(\c1ccc(OC(C)=O)cc1)c1cccc(OC(C)=O)c1)c1ccccc1 | 25% | Estrogenic effect [18]: 85
2 | 0% | 175% | 80 | 0% | 18 | 4.2% | 92 | – | CC/C(=C(/c1ccccc1)c1cccc(OC(C)=O)c1)c1ccc(OC(C)=O)cc1 | 2% | inhibition [13]: 12%
3 | 33% | – | 15 | 28% | 8 | 3.5% | 66 | 9% | CC/C(=C(/c1ccc(OC(C)=O)cc1)c1cccc(OC(C)=O)c1)c1ccccc1 | – | T/C [19]: 110%; T/C (Mus musculus [20]): 8%; Estrogenic effect [18]: 66
4 | 16% | 96% | 18 | 45% | 0 | 1.8% | 61 | 9% | CC/C(=C(\c1ccccc1)c1cccc(OC(C)=O)c1)c1ccc(OC(C)=O)cc1 | 62% | –

More lines, now with the values behind:

Row | Compound | inhibition [2] | T/C [4] | Estrogenic effect [5] | inhibition [7] | Estrogenic effect [10] | RBA [15] | Estrogenic effect [16] | inhibition [17] | T/C (Mus musculus [3]) | further results
5 | CC/C(=C(\c1ccccc1)c1ccc(OCCN(C)C)cc1)c1ccccc1.O=C(O)CC(O)(CC(=O)O)C(=O)O [TAMOXIFEN CITRATE] | – | – | – | – | – | – | – | – | – | T/C (Mus musculus [1]): 4%
6 | CC/C(=C(\c1ccccc1)c1ccc(OC(C)=O)cc1)c1cccc(OC(C)=O)c1 | 0% | 193% | 94 | 0% | – | – | – | – | 7% | relative binding affinity (RBA) [6]: 6.1; inhibition [8]: 0%
7 | CC/C(=C(/CC)c1ccc(O)cc1)c1ccc(O)cc1 [DIETHYLSTILBESTROL] | – | – | – | – | – | – | – | – | – | T/C (Mus musculus [9]): 3%
8 | CCC(=C(c1ccc(OC(C)=O)cc1)c1ccc(OC(C)=O)cc1)c1ccccc1 | – | 110% | 72 | 0% | 37 | – | – | – | 7% | Estrogenic effect [11]: 98; Estrogenic effect [12]: 85; inhibition [13]: 0%
9 | CC/C(=C(/c1ccccc1)c1ccc(OC(C)=O)cc1)c1cccc(OC(C)=O)c1 | – | 205% | 81 | – | 114 | 11.1% | – | – | 1% | Estrogenic effect [14]: 124
